The results in this text go back to ChEMBL document CHEMBL3739331, “Synthesis and Bioactivities of Kanamycin B-Derived Cationic Amphiphiles” (J Med Chem, 2015).

≈ marks a conversion by molar mass, not a printed value. Calls of active or inactive are those of the source.

The test system of one data set is Klebsiella pneumoniae. The data set is described as follows: Antibacterial activity against Klebsiella pneumoniae ATCC 27736 by microdilution method. In kind it is functional. The gist of the method:
(§1)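 Broth microdilution MIC against the named bacterial strain, reported in μg/mL; each determination run at least in duplicate.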
In general terms: Broth dilution looks for growth in wells or tubes with falling amounts of substance.

The subject of data set [1] is Staphylococcus aureus. The data set is described as follows: Antibacterial activity against Staphylococcus aureus NRS385 (USA 300) by microdilution method. In kind it is functional. The gist of the method:
(§2)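 Broth microdilution MIC, in μg/mL, against a panel of Gram-positive and Gram-negative strains. Run at least in duplicate.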

The subject of a further data set is Salmonella enterica. The data set is described as follows: Antibacterial activity against Salmonella enterica ATCC 14028 by microdilution method. In kind it is functional. The gist of the method: as §1
Data set [2] has as its system Candida albicans. The data set is described as follows: Antifungal activity against azole-resistant Candida albicans ATCC 64124 after 48 hrs by microbroth dilution method. In kind it is functional. As to conditions: ATCC 64124, 48 h. The gist of the method: (§3)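 Yeast MIC by broth microdilution, run in duplicate. The aminoglycoside compounds are read as MIC-0 (complete inhibition). Azoles are read as MIC-2 (50% inhibition).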

The nature of data set [3]: Cytotoxicity against human BEAS2B cells after 24 hrs by resazurin assay. In kind it is cell-based, BEAS-2B. As to conditions: human, beas-2b. In general terms: The colour change of resazurin is a common sign of viable cells or microbes.
For data set [4], the system named is Staphylococcus aureus. The data set is described as follows: Antibacterial activity against Staphylococcus aureus NRS22 (USA 600) by microdilution method. In kind it is functional. The gist of the method:
as §1

In data set [5] the test system is Staphylococcus aureus. Description: Antibacterial activity against Staphylococcus aureus NRS382 (USA 100) by microdilution method. In kind it is functional. The gist of the method:
as §1

The next data set has as its system Bacillus subtilis. The data set is described as follows: Antibacterial activity against Bacillus subtilis 168 by microdilution method. In kind it is functional. As to conditions: subsp. subtilis str. 168. The gist of the method: as §1
Another data set relates to Acinetobacter baumannii. The data set is described as follows: Antibacterial activity against Acinetobacter baumannii ATCC 19606 by microdilution method. In kind it is functional. The gist of the method:
as §1

In the next data set the test system is Escherichia coli. The data set is described as follows: Antibacterial activity against Escherichia coli MC1061 by microdilution method. In kind it is functional. The gist of the method:
as §2

Data set [6] deals with Staphylococcus aureus. Description: Antibacterial activity against Staphylococcus aureus ATCC 29213 by microdilution method. In kind it is functional. The gist of the method:
as §1

The subject of the next data set is A549. Description: Cytotoxicity against human A549 cells after 24 hrs by resazurin assay. In kind it is cell-based. The conditions noted are these: human, a549, 24 h.
Another data set relates to Serratia marcescens. The data set is described as follows: Activity of Serratia marcescens AAC(6')-2d assessed as compound acetylation activity by Ellman's method. (DTNB colorimetry detects thiols as they appear.)
Data set [7] is described as follows: Hemolytic activity against mouse RBC at 100 to 500 ug/ml after 60 mins. In kind it is ADME, cell-based. As to conditions: erythrocyte, 1 h.
A further data set deals with Enterococcus. The data set is described as follows: Antibacterial activity against vancomycin-resistant Enterococcus by microdilution method. In kind it is functional. The gist of the method: as §2
Data set [8] deals with Staphylococcus aureus. The data set is described as follows: Antibacterial activity against Staphylococcus aureus NRS383 (USA 200) by microdilution method. In kind it is functional. The gist of the method: as §1
In a further data set the test system is Aspergillus nidulans. Description: Antifungal activity against Aspergillus nidulans ATCC 38163 after 48 hrs by microbroth dilution method. In kind it is functional. The conditions noted are these: ATCC 38163, 48 h. The gist of the method: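 Filamentous fungus MIC by broth microdilution, run in duplicate. All compounds are read as MIC-0 (complete inhibition).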

In data set [9] the test system is Candida albicans. Description: Antifungal activity against azole-resistant Candida albicans MYA-1237 after 48 hrs by microbroth dilution method. In kind it is functional. As to conditions: MYA-1237, 48 h. The gist of the method:
as §3

Data set [10] in a line: Activity of AAC(3)-4 (unknown origin) assessed as compound acetylation activity by Ellman's method.
The subject of data set [11] is Mycolicibacterium smegmatis. The data set is described as follows: Antibacterial activity against Mycobacterium smegmatis MC2 155 by microdilution method. In kind it is functional. As to conditions: str. MC2 155. The gist of the method: as §2
The test system of data set [12] is Bacillus subtilis subsp. subtilis str. 168. The data set is described as follows: Activity of Bacillus subtilis 168 APH(2'')-1a assessed as compound phosphorylation activity by Ellman's method.
Data set [13] is described as follows: Activity of AAC(6')-1e/APH(2'')-1a (unknown origin) assessed as compound acetylation activity by Ellman's method.
Data set [14] has as its system Candida albicans. Description: Antifungal activity against azole-resistant Candida albicans ATCC 10231 after 48 hrs by microbroth dilution method. In kind it is functional. The conditions noted are these: ATCC 10231, 48 h. The gist of the method:
as §3

In data set [15] the test system is Mycobacterium tuberculosis. The data set is described as follows: Activity of Mycobacterium tuberculosis AAC(2')-1c assessed as compound acetylation activity by Ellman's method.
Data set [16] relates to Candida albicans. The data set is described as follows: Antifungal activity against azole-resistant Candida albicans MYA-1003 after 48 hrs by microbroth dilution method. In kind it is functional. The conditions noted are these: MYA-1003, 48 h. The gist of the method:
as §3

Another data set relates to Enterobacter cloacae. The data set is described as follows: Antibacterial activity against Enterobacter cloacae ATCC 13047 by microdilution method. In kind it is functional. The gist of the method:
as §1

The next data set concerns Listeria monocytogenes. The data set is described as follows: Antibacterial activity against Listeria monocytogenes ATCC 19115 by microdilution method. In kind it is functional. The gist of the method:
as §1

Data set [17] concerns Candida albicans. The data set is described as follows: Antifungal activity against azole-susceptible Candida albicans ATCC MYA-2310 after 48 hrs by microbroth dilution method. In kind it is functional. As to conditions: ATCC MYA-2310, 48 h. The gist of the method: as §3
For data set [18], the system named is Staphylococcus aureus. The data set is described as follows: Antibacterial activity against methicillin-resistant Staphylococcus aureus by microdilution method. In kind it is functional. The gist of the method: as §2
Data set [19] concerns Mycobacterium tuberculosis. The data set is described as follows: Activity of Mycobacterium tuberculosis Eis assessed as compound acetylation activity by Ellman's method.
The subject of another data set is Pseudomonas aeruginosa. The data set is described as follows: Antibacterial activity against Pseudomonas aeruginosa ATCC 27853 by microdilution method. In kind it is functional. The gist of the method:
as §1

For data set [20], the system named is Candida albicans. The data set is described as follows: Antifungal activity against azole-resistant Candida albicans ATCC 90819 after 48 hrs by microbroth dilution method. In kind it is functional. The conditions noted are these: ATCC 90819, 48 h. The gist of the method:
as §3

The test system of data set [21] is Candida albicans. The data set is described as follows: Antifungal activity against azole-susceptible Candida albicans ATCC MYA-2876 after 48 hrs by microbroth dilution method. The conditions noted are these: ATCC MYA-2876, 48 h. In kind it is functional. The gist of the method:
as §3

Data set [22] deals with Staphylococcus epidermidis. The data set is described as follows: Antibacterial activity against Staphylococcus epidermidis ATCC 12228 by microdilution method. In kind it is functional. The gist of the method: as §1
Data set [23] relates to Candida albicans. The data set is described as follows: Antifungal activity against azole-resistant Candida albicans ATCC 64124 at sub-MIC measured over 24 hrs by time-kill assay. In kind it is functional, organism-based. The gist of the method:
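Time-kill assay on C. albicans ATCC 64124 cultures exposed to test compound at 1/2 MIC, MIC and higher concentrations. Amphotericin B at 1 μg/mL and a no-drug culture serve as controls. CFU are counted at intervals over 24 h.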

The MIC is the smallest concentration in the dilution series that meets the test's criterion for growth inhibition. As for `CCCCCCCCSC[C@@H]1O[C@@H](O[C@@H]2[C@@H](O)[C@H](O[C@@H]3O[C@@H](CN)[C@H](O)[C@@H](O)[C@@H]3N)[C@@H](N)C[C@H]2N)[C@@H](O)[C@H](N)[C@H]1O` (stereo in doubt), the MIC with Klebsiella pneumoniae was over 128 µg/mL; against Staphylococcus aureus [1] it was 128 µg/mL (≈ 209 µM); in the data set on Salmonella enterica, over 128 µg/mL; in the data set on Candida albicans [2] it was over 125 µg/mL; against Staphylococcus aureus [4], 64 µg/mL (≈ 105 µM); against Staphylococcus aureus [5], 128 µg/mL (≈ 209 µM). The MIC in the data set on Bacillus subtilis was over 128 µg/mL; in the data set on Acinetobacter baumannii it was over 128 µg/mL; in the data set on Escherichia coli, over 128 µg/mL; against Staphylococcus aureus [6], 64 µg/mL (≈ 105 µM); in the data set with Enterococcus, 128 µg/mL (≈ 209 µM); in the data set on Staphylococcus aureus [8] it was 64 µg/mL (≈ 105 µM). Also, the MIC in the data set on Aspergillus nidulans was 15.6 µg/mL (≈ 25.5 µM); in the data set with Candida albicans [9], over 125 µg/mL; in [11] it was 64 µg/mL (≈ 105 µM); against Candida albicans [14] it was over 125 µg/mL; in the data set with Candida albicans [16], over 125 µg/mL; in the data set on Enterobacter cloacae, over 128 µg/mL. Further, the MIC against Listeria monocytogenes was 8 µg/mL (≈ 13.1 µM); with Candida albicans [17] it was over 125 µg/mL; with Staphylococcus aureus [18] it was 128 µg/mL (≈ 209 µM); against Pseudomonas aeruginosa, 64 µg/mL (≈ 105 µM); with Candida albicans [20], over 125 µg/mL; in the data set with Candida albicans [21], over 125 µg/mL. For the same compound, the MIC in data set [22] is over 128 µg/mL. Moreover, the Activity result (in data set [3]; with A549; in data set [7]) was “Non-toxic” in each case. Also, the outcome (in the data set with Serratia marcescens; in data set [10]; in data set [12]; in [13]; in data set [15]; in [19]) was inactive.
For `C[C@@H]1[C@H](O)[C@@H](C)/C=C/C=C/C=C/C=C/C=C/C=C/C=C/[C@H](O[C@@H]2O[C@H](C)[C@@H](O)[C@H](N)[C@@H]2O)C[C@@H]2O[C@](O)(C[C@@H](O)C[C@@H](O)[C@H](O)CC[C@@H](O)C[C@@H](O)CC(=O)O[C@H]1C)C[C@H](O)[C@H]2C(=O)O` [AMPHOTERICIN B], the Activity entry in data set [7] is listed as “Toxic”. The result in the data set on Candida albicans [23] was Active.
